Experimental data from paper PMC6570502 (Chembiochem : a European journal of chemical biology, 2019).

Molecular target: T1, KDM4A S288G mutant (Homo sapiens, UniProt O75164, S288G)
T1 sequence (O75164 1-1064 S288G): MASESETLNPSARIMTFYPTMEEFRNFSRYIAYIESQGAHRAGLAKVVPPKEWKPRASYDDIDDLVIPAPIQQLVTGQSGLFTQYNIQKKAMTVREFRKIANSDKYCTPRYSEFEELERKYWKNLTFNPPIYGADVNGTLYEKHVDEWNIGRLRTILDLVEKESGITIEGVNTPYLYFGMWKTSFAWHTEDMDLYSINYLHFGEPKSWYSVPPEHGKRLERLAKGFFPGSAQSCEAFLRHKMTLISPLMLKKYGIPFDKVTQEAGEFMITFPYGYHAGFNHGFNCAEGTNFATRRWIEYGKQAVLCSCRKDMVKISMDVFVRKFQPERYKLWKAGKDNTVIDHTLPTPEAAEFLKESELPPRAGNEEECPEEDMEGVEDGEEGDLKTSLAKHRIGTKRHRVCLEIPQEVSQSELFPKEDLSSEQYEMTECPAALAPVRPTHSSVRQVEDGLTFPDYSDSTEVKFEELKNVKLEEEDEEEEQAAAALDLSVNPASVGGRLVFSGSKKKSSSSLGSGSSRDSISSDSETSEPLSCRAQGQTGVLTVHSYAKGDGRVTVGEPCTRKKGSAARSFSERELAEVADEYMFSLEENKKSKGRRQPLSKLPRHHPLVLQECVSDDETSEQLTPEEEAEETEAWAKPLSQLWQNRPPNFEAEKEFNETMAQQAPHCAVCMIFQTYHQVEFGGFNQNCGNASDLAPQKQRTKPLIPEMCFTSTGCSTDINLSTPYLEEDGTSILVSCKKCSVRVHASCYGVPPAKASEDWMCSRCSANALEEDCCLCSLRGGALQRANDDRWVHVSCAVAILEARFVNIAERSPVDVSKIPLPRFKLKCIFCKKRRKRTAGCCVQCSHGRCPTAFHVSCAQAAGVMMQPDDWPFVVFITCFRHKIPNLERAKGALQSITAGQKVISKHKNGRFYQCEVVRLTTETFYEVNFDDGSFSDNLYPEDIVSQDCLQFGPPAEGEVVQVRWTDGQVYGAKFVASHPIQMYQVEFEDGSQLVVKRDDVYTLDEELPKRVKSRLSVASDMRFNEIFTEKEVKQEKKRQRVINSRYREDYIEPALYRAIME
Assay: MALDI demethylase assay, H3K9me3 substrate peptide, S288G mutant
Type: biochemical
Method in brief: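 KDM4A mutant demethylation of H3K9me3 peptide, read by MALDI-MS and expressed as % inhibition of demethylase activity, with wild type and the four active-site mutants run under the same conditions. The 2KG cofactor was cut from the 1 mM of the initial activity assay to 50 μM, about 3–4-fold above the enzymes' 2KG KM. KM came from an FDH/NAD+-coupled NADH fluorescence assay.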

[1] = scaffold test under the optimized assay conditions (50 μM 2KG), Figure S7

inhibition of demethylase activity [1] | inhibition of demethylase activity (100 μM compound, 50 μM 2KG, MALDI-MS) | Structure (SMILES)
inhibited |  | O=C(O)c1ccc(O)c2ncccc12 [IOX1, 5-carboxy-8-hydroxyquinone]
inhibited | significantly inhibited | O=C(O)CNC(=O)C(=O)O [compound 2, N-oxalylglycine]
